The source made the active and inactive calls. No cut-off for these calls is given here.
How the values were obtained:
NIH3T3 = test: Inhibition of constitutively active human c-SRC527F mutant-induced growth inhibition in mouse NIH3T3 cells after 3 days by MTT assay; assay type: cell-based
In short: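 NIH3T3 cells carrying constitutively active human c-Src527F were seeded at 4500 cells/well in DMEM/10% FBS and left overnight. They were then exposed for 3 days at 37 °C to a 5-point 2-fold dilution series (n = 3). Growth % = (T−T0)/(C−T0) × 100; GI50 taken from curves.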

CCRF-CEM [1] = test: Antiproliferative activity against human CCRF-CEM cells at 50 uM after 72 hrs relative to control; assay type: functional
In short: (§1)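 Cells cultured in EMEM (HT-29, BT-20) or RPMI (CCRF-CEM) with 10% FBS at 37 °C, 5% CO2. Seeded at 5000 cells/well and treated 72 h after seeding with 50 μM compound, in triplicate, for 24-72 h. CellTiter 96 AQueous One reagent added for 1 h; formazan A490. Survival is (treated − medium blank)/(untreated control − blank) × 100%.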

SYF = test: Inhibition of constitutively active human c-Src527F mutant-induced growth inhibition in src, yes and fyn-deficient mouse SYF cells after 2 days by MTT assay; assay type: cell-based
In short: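 SYF cells (Src/Yes/Fyn knockout) re-expressing c-Src527F were plated at 3500 cells/well in DMEM/10% FBS overnight. Compound was added as a 5-point 2-fold serial dilution in triplicate for 2 days at 37 °C, 5% CO2. GI50 comes from growth % = (T−T0)/(C−T0) × 100, with T0 from day-zero wells.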

HT-29 = test: Antiproliferative activity against c-Src overexpressing human HT-29 cells at 50 uM after 24 to 72 hrs relative to control; assay type: functional; in short: as §1
BT-20 [2] = test: Antiproliferative activity against human BT20 cells at 50 uM after 72 hrs relative to control; assay type: functional; in short: as §1
CCRF-CEM [3] = test: Antiproliferative activity against human CCRF-CEM cells at 10 uM after 72 hrs relative to control; assay type: functional, cell-based
In short: (§2)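 BT-20 in EMEM or CCRF-CEM in RPMI, with 10% FBS, at 37 °C, 5% CO2. Seeded at 5000 cells/well and exposed 72 h after seeding to 10 μM agent, in triplicate. Readout is CellTiter 96 AQueous One, 1 h, A490. Growth is given as percent of untreated control after medium-blank subtraction.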

BT-20 [4] = test: Antiproliferative activity against human BT20 cells at 10 uM after 72 hrs relative to control; assay type: functional, cell-based; in short: as §2

SMILES | GI50 (NIH3T3) [µM] | Activity (CCRF-CEM [1]) [%] | GI50 (SYF) [µM] | Activity (HT-29) [%] | Activity (BT-20 [2]) [%] | Activity (CCRF-CEM [3]) | Activity (BT-20 [4])
O=C(Cc1csc(-c2ccc(OCCN3CCOCC3)cc2)n1)NCc1ccc(F)cc1 | 1.49 | 71 | 2.51 | 54 | – | – | –
O=C(Cc1ccc(-c2ccc(OCCN3CCOCC3)cc2)cn1)NCc1ccccc1 | 0.023 | – | 0.039 | – | – | – | –
O=C(Cc1csc(-c2ccc(OCCN3CCOCC3)cc2)n1)NCc1ccccc1Cl | 7.93 | 30 | 13 | – | 30 | – | –
O=C(Cc1csc(-c2ccc(OCCN3CCOCC3)cc2)n1)NCc1ccc(Cl)c(Cl)c1 | 12.3 | 69 | 12.5 | 54 | – | – | –
Cc1ccc(CNC(=O)Cc2csc(-c3ccc(OCCN4CCOCC4)cc3)n2)cc1 | 4.76 | 61 | 7.23 | 54 | – | – | –
COc1cccc2c1C(=O)c1c(O)c3c(c(O)c1C2=O)C[C@@](O)(C(=O)CO)C[C@@H]3O[C@H]1C[C@H](N)[C@H](O)[C@H](C)O1 | – | – | – | – | – | Active | Active
O=C(Cc1csc(-c2ccc(OCCN3CCOCC3)cc2)n1)NCc1ccccc1 | 1.34 | 30 | 2.3 | – | 30 | – | –

— ChEMBL document CHEMBL1828626, “Thiazolyl N-benzyl-substituted acetamide derivatives: synthesis, Src kinase inhibitory and anticancer activities” (2011)
